Source: ChEMBL document CHEMBL2157987, “Benzimidazole bearing oxadiazole and triazolo-thiadiazoles nucleus: design and synthesis as anticancer agents” (2012)

Legend:
Assay type in all cases: functional
SK-OV-3 = test: Cytotoxicity against human SKOV3 cells after 48 hrs by SRB assay; settings: SK-OV-3, 48 h
Outline: (§1)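 Five-dose NCI-60 panel screen: cells grown in RPMI 1640 with 5% FBS and 2 mM L-glutamine, preincubated 24 h at 37 °C, 5% CO2. Five 10-fold dilutions, 0.01–100 µM, applied for 48 h. Fixed with cold TCA (10% final), stained with 0.4% SRB, absorbance read at 515 nm. GI50, TGI and LC50 were taken from log concentration versus % growth curves using time-zero plates.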

SN12C = test: Cytotoxicity against human SN12C cells after 48 hrs by SRB assay
Outline: (§2)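 Cells were grown in RPMI 1640 with 5% FBS and 2 mM L-glutamine, then held 24 h at 37 °C and 5% CO2 before dosing. TCA-fixed time-zero plates were kept. Compound was dissolved in DMSO and given at five 10-fold dilutions for 48 h. Cells were fixed with cold TCA (10% final), stained with 0.4% SRB and read at 515 nm. GI50, TGI and LC50 came from Ti/Tz/control growth formulas.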

OVCAR-5 = test: Cytotoxicity against human OVCAR5 cells after 48 hrs by SRB assay; settings: OVCAR-5, 48 h; outline: as §1
BT-549 = test: Cytotoxicity against human BT549 cells after 48 hrs by SRB assay; settings: BT-549, 48 h; outline: as §1
HOP-62 = test: Cytotoxicity against human HOP62 cells after 48 hrs by SRB assay; settings: HOP-62, 48 h; outline: as §1
M14 = test: Cytotoxicity against human M14 cells after 48 hrs by SRB assay; settings: M14, 48 h; outline: as §1
RPMI-8226 = test: Cytotoxicity against human RPMI8226 cells after 48 hrs by SRB assay; settings: RPMI-8226, 48 h; outline: as §1
HL-60(TB) = test: Cytotoxicity against human HL-60(TB) cells after 48 hrs by SRB assay; settings: HL-60, 48 h
Outline: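 Human tumour line grown in RPMI 1640 with 5% FBS and 2 mM L-glutamine. Cells were plated and held 24 h at 37 °C/5% CO2 before dosing, and time-zero plates were TCA-fixed. Five 10-fold concentrations (0.01–100 µM) were added from DMSO stock and incubated 48 h. Cells were TCA-fixed, stained with 0.4% SRB and read at 515 nm. Values were calculated from growth curves relative to time-zero and control.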

786-0 = test: Cytotoxicity against human 786-0 cells after 48 hrs by SRB assay; settings: 786-0, 48 h; outline: as §1
Malme-3M = test: Cytotoxicity against human MALME-3M cells after 48 hrs by SRB assay; outline: as §1
A498 = test: Cytotoxicity against human A498 cells after 48 hrs by SRB assay; settings: A498, 48 h; outline: as §1
OVCAR-4 = test: Cytotoxicity against human OVCAR4 cells after 48 hrs by SRB assay; settings: OVCAR-4, 48 h; outline: as §1
K562 = test: Cytotoxicity against human K562 cells after 48 hrs by SRB assay; settings: K562, 48 h; outline: as §1
NCI-H322M = test: Cytotoxicity against human NCI-H322M cells after 48 hrs by SRB assay; outline: as §1
SF-268 = test: Cytotoxicity against human SF268 cells after 48 hrs by SRB assay; settings: SF-268, 48 h; outline: as §1
SNB-19 = test: Cytotoxicity against human SNB19 cells after 48 hrs by SRB assay; settings: SNB-19, 48 h; outline: as §2
NCI-H522 = test: Cytotoxicity against human NCI-H522 cells after 48 hrs by SRB assay; settings: NCI-H522, 48 h; outline: as §1
MDA-MB-231 = test: Cytotoxicity against human MDA-MB-231 cells after 48 hrs by SRB assay; settings: MDA-MB-231, 48 h; outline: as §1
SK-MEL-2 = test: Cytotoxicity against human SK-MEL-2 cells after 48 hrs by SRB assay; settings: SK-MEL-2, 48 h; outline: as §1
SNB-75 = test: Cytotoxicity against human SNB75 cells after 48 hrs by SRB assay; settings: SNB-75, 48 h; outline: as §2
[1] = read-out: LC50 (the source's name)
[2] = read-out: pLC50 (the source's name) (converted)

Nc1cc(Br)c(-c2nnc(CCC(=O)c3nc4ccccc4[nH]3)o2)c(Br)c1
GI50 (SK-OV-3): 22.4 µM
LC50 (SK-OV-3; read-out: LC50): > 100 µM
TGI (SK-OV-3; read-out: TGI): 80.5 µM
LC50 (SK-OV-3; read-out: pLC50 (converted)): > 100 µM
TGI (SK-OV-3; read-out: pTGI (converted)): 81.3 µM
GI50 (SN12C): 29.5 µM
CC50 (SN12C; [1]): > 100 µM
TGI (SN12C; read-out: TGI): > 100 µM
CC50 (SN12C; [2]): > 100 µM
TGI (SN12C; read-out: pTGI): > 100 µM
GI50 (OVCAR-5): 29.5 µM
LC50 (OVCAR-5; read-out: LC50): > 100 µM
TGI (OVCAR-5; read-out: TGI): > 100 µM
LC50 (OVCAR-5; read-out: pLC50 (converted)): > 100 µM
TGI (OVCAR-5; read-out: pTGI): > 100 µM
GI50 (BT-549): 6.76 µM
CC50 (BT-549; [1]): > 100 µM
TGI (BT-549; read-out: TGI): > 100 µM
CC50 (BT-549; [2]): > 100 µM
TGI (BT-549; read-out: pTGI): > 100 µM
GI50 (HOP-62): 23.4 µM
CC50 (HOP-62; [1]): > 100 µM
TGI (HOP-62; read-out: TGI): > 100 µM
CC50 (HOP-62; [2]): > 100 µM
TGI (HOP-62; read-out: pTGI): > 100 µM
GI50 (M14): 17.4 µM
CC50 (M14; [1]): > 100 µM
TGI (M14; read-out: TGI): 55.5 µM
CC50 (M14; [2]): > 100 µM
TGI (M14; read-out: pTGI (converted)): 55 µM
GI50 (RPMI-8226): 4.17 µM
CC50 (RPMI-8226; [1]): > 100 µM
TGI (RPMI-8226; read-out: TGI): > 100 µM
CC50 (RPMI-8226; [2]): > 100 µM
TGI (RPMI-8226; read-out: pTGI): > 100 µM
GI50 (HL-60(TB)): 3.47 µM
CC50 (HL-60(TB); [1]): > 100 µM
TGI (HL-60(TB); read-out: TGI): > 100 µM
CC50 (HL-60(TB); [2]): > 100 µM
TGI (HL-60(TB); read-out: pTGI): > 100 µM
GI50 (786-0): 20.9 µM
LC50 (786-0; read-out: LC50): > 100 µM
TGI (786-0; read-out: TGI): 61.7 µM
LC50 (786-0; read-out: pLC50 (converted)): > 100 µM
TGI (786-0; read-out: pTGI (converted)): 61.7 µM
GI50 (Malme-3M): 2.04 µM
CC50 (Malme-3M; [1]): > 100 µM
TGI (Malme-3M; read-out: TGI): 17.2 µM
CC50 (Malme-3M; [2]): > 100 µM
TGI (Malme-3M; read-out: pTGI (converted)): 17.4 µM
GI50 (A498): 0.661 µM
CC50 (A498; [1]): > 100 µM
TGI (A498; read-out: TGI): 10.5 µM
CC50 (A498; [2]): > 100 µM
TGI (A498; read-out: pTGI (converted)): 10.5 µM
GI50 (OVCAR-4): 5.5 µM
LC50 (OVCAR-4; read-out: LC50): > 100 µM
TGI (OVCAR-4; read-out: TGI): 78.2 µM
LC50 (OVCAR-4; read-out: pLC50 (converted)): > 100 µM
TGI (OVCAR-4; read-out: pTGI (converted)): 77.6 µM
GI50 (K562): 2.88 µM
CC50 (K562; [1]): > 100 µM
TGI (K562; read-out: TGI): > 100 µM
CC50 (K562; [2]): > 100 µM
TGI (K562; read-out: pTGI): > 100 µM
GI50 (NCI-H322M): 8.13 µM
CC50 (NCI-H322M; [1]): > 100 µM
TGI (NCI-H322M; read-out: TGI): > 100 µM
CC50 (NCI-H322M; [2]): > 100 µM
TGI (NCI-H322M; read-out: pTGI): > 100 µM
GI50 (SF-268): 5.13 µM
CC50 (SF-268; [1]): > 100 µM
TGI (SF-268; read-out: TGI): 81.6 µM
CC50 (SF-268; [2]): > 100 µM
TGI (SF-268; read-out: pTGI (converted)): 81.3 µM
GI50 (SNB-19): 20 µM
CC50 (SNB-19; [1]): > 100 µM
TGI (SNB-19; read-out: TGI): > 100 µM
CC50 (SNB-19; [2]): > 100 µM
TGI (SNB-19; read-out: pTGI): > 100 µM
GI50 (NCI-H522): 2.88 µM
CC50 (NCI-H522; [1]): > 100 µM
TGI (NCI-H522; read-out: TGI): 16.9 µM
CC50 (NCI-H522; [2]): > 100 µM
TGI (NCI-H522; read-out: pTGI (converted)): 17 µM
GI50 (MDA-MB-231): 10.2 µM
LC50 (MDA-MB-231; read-out: LC50): > 100 µM
TGI (MDA-MB-231; read-out: TGI): 86.8 µM
LC50 (MDA-MB-231; read-out: pLC50 (converted)): > 100 µM
TGI (MDA-MB-231; read-out: pTGI (converted)): 87.1 µM
GI50 (SK-MEL-2): 4.27 µM
CC50 (SK-MEL-2; [1]): > 100 µM
TGI (SK-MEL-2; read-out: TGI): > 100 µM
CC50 (SK-MEL-2; [2]): > 100 µM
TGI (SK-MEL-2; read-out: pTGI): > 100 µM
GI50 (SNB-75): 2.95 µM
CC50 (SNB-75; [1]): > 100 µM
TGI (SNB-75; read-out: TGI): 20.5 µM
CC50 (SNB-75; [2]): > 100 µM
TGI (SNB-75; read-out: pTGI (converted)): 20.4 µM
